From ChEMBL document CHEMBL5108081, “Development of an N-Terminal BRD4 Bromodomain-Targeted Degrader” (ACS Med Chem Lett, 2022)
Blank lines part the entries; values can stand above or below the compound they belong to. Calls of active or inactive are those of the source. The rule behind the calls is not given here.

Key:
[1] = molecular target: T1, Bromodomain-containing protein 3 (Homo sapiens, UniProt Q15059); test: Inhibition of BRD3-BD1 (unknown origin) measured by AlphaScreen assay
In short: (§1)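 Commercial AlphaScreen displacement assay run by an outside service on a panel of BET bromodomains. Values are the means of duplicate experiments.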

[2] = molecular target: T1, Bromodomain-containing protein 3; test: Inhibition of BRD3-BD2 (unknown origin) measured by AlphaScreen assay; in short: as §1
[3] = molecular target: T2, Bromodomain-containing protein 2 (Homo sapiens, UniProt P25440); test: Inhibition of BRD2-BD1 (unknown origin) measured by AlphaScreen assay; in short: as §1
T2 sequence (P25440 whole entry): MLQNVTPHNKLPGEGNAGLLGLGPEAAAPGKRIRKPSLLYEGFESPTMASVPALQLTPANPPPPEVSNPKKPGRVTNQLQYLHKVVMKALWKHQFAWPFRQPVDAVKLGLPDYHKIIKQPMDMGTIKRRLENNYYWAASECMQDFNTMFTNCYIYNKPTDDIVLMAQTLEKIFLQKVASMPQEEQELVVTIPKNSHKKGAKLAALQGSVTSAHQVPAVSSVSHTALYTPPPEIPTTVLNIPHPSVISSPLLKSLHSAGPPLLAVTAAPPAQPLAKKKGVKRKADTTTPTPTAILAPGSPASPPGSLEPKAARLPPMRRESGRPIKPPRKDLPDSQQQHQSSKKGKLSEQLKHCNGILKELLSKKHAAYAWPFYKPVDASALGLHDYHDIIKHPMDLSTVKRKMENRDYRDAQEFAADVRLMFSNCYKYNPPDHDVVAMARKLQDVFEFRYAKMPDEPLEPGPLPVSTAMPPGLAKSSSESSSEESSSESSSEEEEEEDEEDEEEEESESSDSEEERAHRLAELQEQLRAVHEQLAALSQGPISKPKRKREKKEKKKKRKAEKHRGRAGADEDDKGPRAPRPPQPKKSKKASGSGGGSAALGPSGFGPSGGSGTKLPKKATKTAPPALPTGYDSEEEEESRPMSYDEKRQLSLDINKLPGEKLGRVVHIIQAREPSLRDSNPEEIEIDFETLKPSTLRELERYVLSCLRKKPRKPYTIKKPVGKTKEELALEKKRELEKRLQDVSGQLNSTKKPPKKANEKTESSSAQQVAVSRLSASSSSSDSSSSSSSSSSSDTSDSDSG

[4] = molecular target: T2, Bromodomain-containing protein 2; test: Inhibition of BRD2-BD2 (unknown origin) measured by AlphaScreen assay; in short: as §1
Homo sapiens [5] = organism: Homo sapiens; test: Ratio IC50 for inhibition of BRD4-BD2 (unknown origin) over inhibition of His9-tagged BRD4-BD1 (unknown origin)
Homo sapiens [6] = organism: Homo sapiens; test: Ratio IC50 for inhibition of BRD3-BD1 (unknown origin) over inhibition of His9-tagged BRD4-BD1 (unknown origin)
Homo sapiens [7] = organism: Homo sapiens; test: Ratio IC50 for inhibition of BRD3-BD2 (unknown origin) over inhibition of His9-tagged BRD4-BD1 (unknown origin)
Homo sapiens [8] = organism: Homo sapiens; test: Ratio IC50 for inhibition of BRD2-BD1 (unknown origin) over inhibition of His9-tagged BRD4-BD1 (unknown origin)
Homo sapiens [9] = organism: Homo sapiens; test: Ratio IC50 for inhibition of BRD2-BD2 (unknown origin) over inhibition of His9-tagged BRD4-BD1 (unknown origin)
[10] = molecular target: T3, Protein cereblon/Bromodomain-containing protein 4 (Homo sapiens, UniProt O60885+Q96SW2); test: Binding affinity to GST-tagged CRBN/6xHis-tagged BRD4-BD1 (unknown origin) assessed as induction of dimerization of CRBN/BRD4-BD1 measured by TR-FRET assay; assay type: protein assay
T3 sequence (Q96SW2 whole entry, looked up, other chains not shown): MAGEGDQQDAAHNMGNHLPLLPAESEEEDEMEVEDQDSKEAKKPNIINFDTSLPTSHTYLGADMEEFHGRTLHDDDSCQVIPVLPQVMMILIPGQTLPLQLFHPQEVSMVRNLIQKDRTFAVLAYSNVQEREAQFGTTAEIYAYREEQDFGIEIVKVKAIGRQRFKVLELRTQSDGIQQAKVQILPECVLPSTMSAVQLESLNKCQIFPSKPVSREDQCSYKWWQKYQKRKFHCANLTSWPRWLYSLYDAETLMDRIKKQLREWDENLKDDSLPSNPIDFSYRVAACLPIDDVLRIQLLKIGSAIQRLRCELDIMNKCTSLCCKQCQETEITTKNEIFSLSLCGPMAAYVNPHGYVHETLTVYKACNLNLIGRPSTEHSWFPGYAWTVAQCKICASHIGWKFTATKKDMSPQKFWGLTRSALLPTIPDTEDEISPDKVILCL

[11] = molecular target: T3, Protein cereblon/Bromodomain-containing protein 4; test: Binding affinity to GST-tagged CRBN/6xHis-tagged BRD4-BD2 (unknown origin) assessed as induction of dimerization of CRBN/BRD4-BD2 measured by TR-FRET assay; assay type: protein assay
[12] = molecular target: T3, Protein cereblon/Bromodomain-containing protein 4; test: Binding affinity to GST-tagged CRBN/6xHis-tagged BRD4-BD1 (unknown origin) assessed as ternary complex formation measured by TR-FRET assay; assay type: protein assay
[13] = molecular target: T3, Protein cereblon/Bromodomain-containing protein 4; test: Binding affinity to GST-tagged CRBN/6xHis-tagged BRD4-BD1 (unknown origin) assessed as induction of dimerization of CRBN/BRD4-BD1 at 4.6 nM measured by TR-FRET assay; assay type: protein assay
[14] = molecular target: T3, Protein cereblon/Bromodomain-containing protein 4; test: Protac activity at CRBN/BRD4-BD1 in human MM1.S cells assessed as induction of BRD4-BD1 degradation measured after 24 hrs by western blot analysis; assay type: cell-based
In short: (§2)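 MM.1S cells were treated for 24 h, and BRD4 was probed by western blot. Band densitometry was quantified from three biological replicate blots.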

[15] = molecular target: T3, Protein cereblon/Bromodomain-containing protein 4; test: Protac activity at CRBN/BRD4-BD1 in human MM1.S cells assessed as induction of BRD4-BD1 degradation measured after 24 hrs by western blot analysis relative to control; assay type: cell-based; in short: as §2
[16] = molecular target: T3, Protein cereblon/Bromodomain-containing protein 4; test: Protac activity at Halo-tagged CRBN/BRD4-BD1-NanoLuc fusion protein expressed in human HEK293T cells assessed as induction of BRD4-BD1 degradation at 0.2 uM measured by NanoBRET assay; assay type: cell-based
MM1.S = test: Cytotoxicity against human MM1.S cells assessed as downregulation of cMyc expression; assay type: toxicity, cell-based
[17] = molecular target: T3, Protein cereblon/Bromodomain-containing protein 4; test: Protac activity at CRBN/BRD4-BD1 in human MM1.S cells assessed as induction of BRD4-BD1 degradation measured at 5 uM after 8 hrs by western blot analysis; assay type: cell-based
In short: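 Time-course study in MM.1S cells with BRD4 levels followed by western blot at successive time points. BRD2, BRD3 and cMyc were also probed.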

[18] = molecular target: T3, Protein cereblon/Bromodomain-containing protein 4; test: Protac activity at CRBN/BRD4-BD1 in human MM1.S cells assessed as induction of BRD4-BD1 degradation measured at 1 uM in presence of 0.01 to 1 uM iBET-BD2 measured by Western blot analysis; assay type: cell-based
In short: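 Rescue experiment in MM.1S cells: the degrader was co-treated with a pan-BD1 inhibitor, the proteasome inhibitor MG132, the neddylation inhibitor MLN4924 or the pan-BD2 inhibitor iBET-BD2. BRD4 was then read by western blot against an untreated control on the same gel.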

T1 sequence (Q15059 whole entry): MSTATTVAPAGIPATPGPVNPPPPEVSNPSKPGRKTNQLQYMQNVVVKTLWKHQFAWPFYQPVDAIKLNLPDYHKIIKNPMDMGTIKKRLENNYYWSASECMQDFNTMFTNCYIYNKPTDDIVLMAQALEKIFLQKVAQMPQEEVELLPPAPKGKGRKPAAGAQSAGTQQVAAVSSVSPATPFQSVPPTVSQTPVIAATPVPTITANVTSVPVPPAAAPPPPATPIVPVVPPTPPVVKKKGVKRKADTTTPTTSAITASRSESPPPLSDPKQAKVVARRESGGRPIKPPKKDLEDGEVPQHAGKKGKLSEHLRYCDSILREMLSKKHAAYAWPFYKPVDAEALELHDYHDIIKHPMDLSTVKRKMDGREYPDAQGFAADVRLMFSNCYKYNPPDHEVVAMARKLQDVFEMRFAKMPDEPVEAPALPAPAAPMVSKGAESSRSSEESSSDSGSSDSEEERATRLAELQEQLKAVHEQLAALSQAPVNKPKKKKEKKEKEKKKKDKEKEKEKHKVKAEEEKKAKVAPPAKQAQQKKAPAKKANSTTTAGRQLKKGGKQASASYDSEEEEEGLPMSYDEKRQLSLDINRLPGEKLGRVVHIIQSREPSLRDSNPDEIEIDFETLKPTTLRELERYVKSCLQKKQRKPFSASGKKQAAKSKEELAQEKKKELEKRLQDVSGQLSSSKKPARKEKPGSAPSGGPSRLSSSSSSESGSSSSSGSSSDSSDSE

IC50 [1]: 1000 nM
IC50 [2]: 75000 nM
IC50 [3]: 280 nM
IC50 [4]: 7100 nM
Compound: Cc1ccc(C(C)C)cc1Oc1nccc(-c2c(-c3ccc(C(F)(F)F)cc3)ncn2C2CCNCC2)n1

Ratio IC50 (Homo sapiens [5]): 9
Ratio IC50 (Homo sapiens [6]): 9
Ratio IC50 (Homo sapiens [7]): 9
Ratio IC50 (Homo sapiens [8]): 9
Ratio IC50 (Homo sapiens [9]): 9
Compound: Cc1cc(C)cc(Nc2nccc(-c3c(-c4ccc(C(F)(F)F)cc4)ncn3C3CCN(CCN)CC3)n2)c1

Ratio IC50 (Homo sapiens [6]): 6
Ratio IC50 (Homo sapiens [7]): 6
Ratio IC50 (Homo sapiens [9]): 6
Compound: Cc1cc(C)cc(Nc2nccc(-c3c(-c4ccc(F)cc4)ncn3C3CCNCC3)n2)c1

More lines, now with the values behind:

Compound: Cc1sc2c(c1C)C(c1ccc(Cl)cc1)=N[C@@H](CC(=O)NCCCCNC(=O)COc1cccc3c1C(=O)N(C1CCC(=O)NC1=O)C3=O)c1nnc(C)n1-2 (some centres not stated)
Activity [10]: Active
Activity [11]: Active

Compound: Cc1ccc(C(C)C)cc1Oc1nccc(-c2c(-c3ccc(C(F)(F)F)cc3)ncn2C2CCN(CCOCCOCCNC(=O)COc3cccc4c3C(=O)N(C3CCC(=O)NC3=O)C4=O)CC2)n1 (configuration not stated)
Activity [12]: Active
Activity [13]: Active
DC50 [14]: 280 nM
Activity [15]: 77%
Activity [16]: Active
Activity (MM1.S): Non-Toxic
Activity [17]: Active
Activity [18]: Active
